{"source": "ChEMBL document CHEMBL3045731", "about": "“Facile synthesis and herbicidal evaluation of 4H-3,1-benzoxazin-4-ones and 3H-quinazolin-4-ones with 2-phenoxymethyl substituents” (Molecules, 2012)", "key": {"Brassica napus [1]": {"system": "Brassica napus", "experiment": "Herbicidal activity against Brassica napus (oilseed rape) assessed as inhibition of root elongation after 5 days by petri dish culture method", "assay_type": "functional, organism-based"}, "Echinochloa crus-galli [2]": {"system": "Echinochloa crus-galli", "experiment": "Herbicidal activity against Echinochloa crus-galli (barnyard grass) assessed as inhibition of stalk growth at 10 mg/L after 5 days by petri dish culture method relative to control", "assay_type": "functional", "details": "120 h, read-out: GI", "outline": "(§1)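 Test solutions were made in DMF, emulsified with Tween 80, and diluted with water, then added to Petri dishes lined with two filter papers. Twenty rape and twenty barnyard grass seeds were incubated 5 days at 23 ± 1 °C, 60 ± 5% humidity, 10 Klux, 12 h/day light. Mean length of 10 roots and 10 stems gave percent inhibition versus distilled-water controls.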"}, "Echinochloa crus-galli [3]": {"system": "Echinochloa crus-galli", "experiment": "Herbicidal activity against Echinochloa crus-galli (barnyard grass) assessed as inhibition of root growth at 10 mg/L after 5 days by petri dish culture method relative to control", "assay_type": "functional", "details": "120 h, read-out: GI", "outline": "as §1"}, "Brassica napus [4]": {"system": "Brassica napus", "experiment": "Herbicidal activity against Brassica napus (oilseed rape) assessed as inhibition of stalk growth at 1 mg/L after 5 days by petri dish culture method relative to control", "assay_type": "functional", "details": "120 h, read-out: GI", "outline": "as §1"}, "Brassica napus [5]": {"system": "Brassica napus", "experiment": "Herbicidal activity against Brassica napus (oilseed rape) assessed as inhibition of root growth at 10 mg/L after 5 days by petri dish culture method relative to control", "assay_type": "functional", "details": "120 h, read-out: GI", "outline": "as §1"}, "Echinochloa crus-galli [6]": {"system": "Echinochloa crus-galli", "experiment": "Herbicidal activity against Echinochloa crus-galli (barnyard grass) assessed as inhibition of root growth at 1 mg/L after 5 days by petri dish culture method relative to control", "assay_type": "functional", "details": "120 h, read-out: GI", "outline": "as §1"}, "Brassica napus [7]": {"system": "Brassica napus", "experiment": "Herbicidal activity against Brassica napus (oilseed rape) assessed as inhibition of root growth at 1 mg/L after 5 days by petri dish culture method relative to control", "assay_type": "functional", "details": "120 h, read-out: GI", "outline": "as §1"}, "Echinochloa crus-galli [8]": {"system": "Echinochloa crus-galli", "experiment": "Herbicidal activity against Echinochloa crus-galli (barnyard grass) assessed as inhibition of stalk growth at 1 mg/L after 5 days by petri dish culture method relative to control", "assay_type": "functional", "details": "120 h, read-out: GI", "outline": "as §1"}, "Brassica napus [9]": {"system": "Brassica napus", "experiment": "Herbicidal activity against Brassica napus (oilseed rape) assessed as inhibition of stalk growth at 10 mg/L after 5 days by petri dish culture method relative to control", "assay_type": "functional", "details": "120 h, read-out: GI", "outline": "as §1"}}, "data": [{"smiles": "O=c1oc(COc2ccc(Cl)cc2)nc2ccccc12", "values": [{"measurement": "IC50", "setting": "Brassica napus [1]", "value": 30.37, "unit": "µmol"}]}, {"smiles": "COc1cc2nc(COc3ccc(Cl)cc3Cl)oc(=O)c2cc1OC", "values": [{"measurement": "IC50", "setting": "Brassica napus [1]", "value": 142.22, "unit": "µmol"}]}, {"smiles": "O=c1oc(COc2ccc(Cl)cc2Cl)nc2ccccc12", "values": [{"measurement": "IC50", "setting": "Brassica napus [1]", "value": 10.34, "unit": "µmol"}]}, {"smiles": "O=c1oc(COc2ccc(Cl)cc2)nc2ccc(Cl)cc12", "values": [{"measurement": "IC50", "setting": "Brassica napus [1]", "value": 22.32, "unit": "µmol"}]}, {"smiles": "COc1cc2nc(COc3ccc(Cl)cc3)oc(=O)c2cc1OC", "values": [{"measurement": "IC50", "setting": "Brassica napus [1]", "value": 80.14, "unit": "µmol"}]}, {"smiles": "O=c1oc(COc2ccc(Cl)cc2)nc2cccc(Cl)c12", "values": [{"measurement": "IC50", "setting": "Brassica napus [1]", "value": 138.24, "unit": "µmol"}]}, {"smiles": "COc1ccc(Cl)cc1Cl", "values": [{"measurement": "IC50", "setting": "Brassica napus [1]", "value": 6.06, "unit": "µmol"}, {"measurement": "inhibition of growth at 10 µg/mL", "setting": "Echinochloa crus-galli [2]", "value": 76.2, "unit": "%"}, {"measurement": "inhibition of growth at 10 µg/mL", "setting": "Echinochloa crus-galli [3]", "value": 99.1, "unit": "%"}, {"measurement": "inhibition of growth at 1 µg/mL", "setting": "Brassica napus [4]", "value": 89.1, "unit": "%"}, {"measurement": "inhibition of growth at 10 µg/mL", "setting": "Brassica napus [5]", "value": 100, "unit": "%"}, {"measurement": "inhibition of growth at 1 µg/mL", "setting": "Echinochloa crus-galli [6]", "value": 67.3, "unit": "%"}, {"measurement": "inhibition of growth at 1 µg/mL", "setting": "Brassica napus [7]", "value": 91, "unit": "%"}, {"measurement": "inhibition of growth at 1 µg/mL", "setting": "Echinochloa crus-galli [8]", "value": 45.5, "unit": "%"}, {"measurement": "inhibition of growth at 10 µg/mL", "setting": "Brassica napus [9]", "value": 93.6, "unit": "%"}]}, {"smiles": "Cn1c(COc2ccc(Cl)cc2)nc2cccc(Cl)c2c1=O", "values": [{"measurement": "IC50", "setting": "Brassica napus [1]", "value": 201.13, "unit": "µmol"}]}, {"smiles": "O=c1oc(COc2ccc(Cl)cc2Cl)nc2cccc(Cl)c12", "values": [{"measurement": "IC50", "setting": "Brassica napus [1]", "value": 43.54, "unit": "µmol"}]}, {"smiles": "Cn1c(COc2ccc(Cl)cc2Cl)nc2c(Cl)cccc2c1=O", "values": [{"measurement": "inhibition of growth at 10 µg/mL", "setting": "Echinochloa crus-galli [2]", "value": 0, "unit": "%"}, {"measurement": "inhibition of growth at 10 µg/mL", "setting": "Echinochloa crus-galli [3]", "value": 34.6, "unit": "%"}, {"measurement": "inhibition of growth at 1 µg/mL", "setting": "Brassica napus [4]", "value": -8.8, "unit": "%"}, {"measurement": "inhibition of growth at 10 µg/mL", "setting": "Brassica napus [5]", "value": 44.5, "unit": "%"}, {"measurement": "inhibition of growth at 1 µg/mL", "setting": "Echinochloa crus-galli [6]", "value": 12.3, "unit": "%"}, {"measurement": "inhibition of growth at 1 µg/mL", "setting": "Brassica napus [7]", "value": 32.3, "unit": "%"}, {"measurement": "inhibition of growth at 1 µg/mL", "setting": "Echinochloa crus-galli [8]", "value": 1.4, "unit": "%"}, {"measurement": "inhibition of growth at 10 µg/mL", "setting": "Brassica napus [9]", "value": -2.4, "unit": "%"}]}, {"smiles": "Nn1c(COc2ccc(Cl)cc2Cl)nc2c(Cl)cccc2c1=O", "values": [{"measurement": "IC50", "setting": "Brassica napus [1]", "value": 27.23, "unit": "µmol"}, {"measurement": "inhibition of growth at 10 µg/mL", "setting": "Echinochloa crus-galli [2]", "value": 38.1, "unit": "%"}, {"measurement": "inhibition of growth at 10 µg/mL", "setting": "Echinochloa crus-galli [3]", "value": 68.5, "unit": "%"}, {"measurement": "inhibition of growth at 1 µg/mL", "setting": "Brassica napus [4]", "value": 92.3, "unit": "%"}, {"measurement": "inhibition of growth at 10 µg/mL", "setting": "Brassica napus [5]", "value": 98.2, "unit": "%"}, {"measurement": "inhibition of growth at 1 µg/mL", "setting": "Echinochloa crus-galli [6]", "value": 24.3, "unit": "%"}, {"measurement": "inhibition of growth at 1 µg/mL", "setting": "Brassica napus [7]", "value": 93.6, "unit": "%"}, {"measurement": "inhibition of growth at 1 µg/mL", "setting": "Echinochloa crus-galli [8]", "value": -7.2, "unit": "%"}, {"measurement": "inhibition of growth at 10 µg/mL", "setting": "Brassica napus [9]", "value": 95.7, "unit": "%"}]}, {"smiles": "Nn1c(COc2ccc(Cl)cc2Cl)nc2ccccc2c1=O", "values": [{"measurement": "IC50", "setting": "Brassica napus [1]", "value": 224.37, "unit": "µmol"}]}, {"smiles": "COc1cc2nc(COc3ccc(Cl)cc3Cl)n(N)c(=O)c2cc1OC", "values": [{"measurement": "IC50", "setting": "Brassica napus [1]", "value": 167.59, "unit": "µmol"}]}, {"smiles": "O=c1oc(COc2ccc(Cl)cc2Cl)nc2ccc(Cl)cc12", "values": [{"measurement": "IC50", "setting": "Brassica napus [1]", "value": 10.73, "unit": "µmol"}]}, {"smiles": "O=c1oc(COc2ccc(Cl)cc2Cl)nc2cc(Cl)ccc12", "values": [{"measurement": "IC50", "setting": "Brassica napus [1]", "value": 11.05, "unit": "µmol"}]}]}
